From PubChem
CatB mixtures: human cathepsin B inhibition by mixtures; Purified cathepsin B, AMC dipeptide fluorescence, compound mixtures; AID 488; P07858; 0.06% of 62,000 active; inhibition, %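 (ten-compound pools at 5 µM per compound and 50 µM total)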; in the data active = inhibition above about 22%, passing the limit was not always enough; inconclusive = no clear call, values can overlap the other calls;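 also: 0% = enzyme without compound and 100% = no enzyme blank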
CatB block: blocks human cathepsin B protease activity; 0.1% of 63,000 active; purified cathepsin B, fluorogenic substrate, fluorescence; P07858; inhibition, %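 (tested at 10 µM)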; in the data active = inhibition above about 21%;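 also: 0% = enzyme with no compound and 100% = no enzyme blank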
Ec RNAP inh: inhibitors of Escherichia coli RNA polymerase; E. coli RNA polymerase, fluorescence transcription assay; inhibition, %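 (tested at 10 µM)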; 0.2% of 62,000 active; AID 559; in the data active = inhibition above about 20%;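 also: 0% = enzyme without compound and 100% = no enzyme blank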
CatL inh: blocks human cathepsin L protease activity; P07711; purified cathepsin L, fluorogenic substrate, fluorescence; inhibition, %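 (tested at 10 µM)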; 0.17% of 58,000 active; in the data active = inhibition above about 45%;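 also: 0% = enzyme with no compound and 100% = no enzyme blank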
Target sequence (P07711 114-288 limits assumed): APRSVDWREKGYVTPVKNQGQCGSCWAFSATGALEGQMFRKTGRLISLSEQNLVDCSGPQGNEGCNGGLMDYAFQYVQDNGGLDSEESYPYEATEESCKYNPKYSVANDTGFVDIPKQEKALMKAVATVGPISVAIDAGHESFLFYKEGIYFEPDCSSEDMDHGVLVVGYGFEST
Target sequence (P07711 292-333 limits assumed): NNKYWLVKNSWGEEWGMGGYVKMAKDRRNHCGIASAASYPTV
CatS inh: human cathepsin S inhibition. P25774. recombinant cathepsin S, AMC dipeptide fluorescence, pooled mixtures. inhibition, %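 (tested at 5 µM per compound within 10-compound mixtures)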. 0.06% of 62,000 active. AID 501; in the data active = inhibition above about 32%, passing the limit was not always enough; inconclusive = no clear call, values can overlap the other calls;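 also: 0% = enzyme without compound and 100% = blank without enzyme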
Target sequence (P25774 115-331 limits assumed): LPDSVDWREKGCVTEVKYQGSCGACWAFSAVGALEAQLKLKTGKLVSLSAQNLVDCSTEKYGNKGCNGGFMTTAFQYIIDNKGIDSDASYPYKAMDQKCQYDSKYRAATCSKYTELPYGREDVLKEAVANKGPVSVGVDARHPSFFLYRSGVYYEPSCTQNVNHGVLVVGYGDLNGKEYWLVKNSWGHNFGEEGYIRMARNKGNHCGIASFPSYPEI
AP ELISA ortho: orthogonal test for alternative complement pathway inhibitors; Human serum alternative complement pathway, LPS-coated ELISA, C3 deposition; tested in compound mixtures; 0.08% of 62,000 active; inhibition, % at 5 µM;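 active = inhibition above 30% in each of the two pooled mixtures holding the compound, so the lower value exceeds 30%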;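 also: 0% = serum in Mg-EGTA without compound and 100% = EDTA serum blank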
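Assay system: human serum alternative complement pathway, C3 deposition on LPS-coated wells; Dosing: 5 µM per compound in ten-compound mixtures; Detection: Anti-C3 ELISA, OD 450 nm; Buffer or medium: Mg2+-EGTA GVB++ buffer containing human serum at 1:15 dilution; Timing: 1 h at 37 °C; Replication: two different pools per compound.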
Active calls of the source: *; ? = inconclusive; . = not tested or not shown. The list is not random: actives were taken first. Their share in the collection is about 0.51%.

SMILES | CatB mixtures | CatB block | Ec RNAP inh | CatL inh | CatS inh | AP ELISA ortho
Cc1ccc(-c2csc(N3CCC(NS(=O)(=O)c4ccc5c(c4)OCCO5)CC3)n2)cc1 | 1 | 5 | 12 | 24 | 1 | -5
O=C(NCc1nc2ccccc2[nH]1)c1ccco1 | -12 | 4 | 25* | 8 | -10 | -4
Cc1ccc(C)c(-n2c(N)c(C(N)=O)sc2=S)c1 | 24 | 4 | 40* | -1 | 7 | 7
O=C(Nc1ccccc1)c1cc(N2CCOCC2)nc2ccccc12 | . | 4 | 7 | 9 | . | .
CCOC(=O)c1[nH]c(C)c(C(=O)Nc2ccccc2C)c1C | 7 | 5 | 21* | 14 | 12 | 2
CC(C)NC(=O)C1CCN(C(=O)c2cc3sccc3n2Cc2ccc(F)cc2)CC1 | 3 | 0 | 2 | -4 | -3 | 11
CN(C)CCNc1nc2c(c(=O)[nH]c(=O)n2C)n1CC(O)COc1ccc(Cl)cc1 (stereo not given) | -1 | 7 | 7 | 47* | 1 | -2
COc1ccccc1OCC(=O)Nc1oc(-c2ccccc2)c(-c2ccccc2)c1C#N | -3 | 55* | 7 | . | 4 | -5
CC(C)Oc1ccc(C2CC(=O)NC3=C2C(=O)CCC3)cc1 (stereo not given) | 4 | 2 | 22* | 1 | -3 | 8
CC(c1nnc(SCC(=O)c2c(N)n(C)c(=O)n(C)c2=O)n1-c1ccc(Cl)cc1)N(C)C (stereo not given) | -4 | 2 | 5 | . | 1 | 6
CCOC(=O)N1CCN(C2=NC3(CCCCC3)C(C#N)C(=O)N2)CC1 (stereo not given) | 0 | 5 | . | 1 | 8 | -7
CCc1nnc(NC(=O)CSc2nnc3c4ccccc4n(C)c3n2)s1 | -9 | 3 | 7 | 4 | 0 | 6
COC(=O)CSC1=C(C#N)C(c2ccc(F)cc2)CC(=O)N1 (stereo not given) | 3 | 4 | 21* | 9 | 16 | 2
Cc1cc(C(=O)NCc2ccco2)cs1 | 4 | 4 | -4 | -6 | -5 | 5
O=C(OC(C(=O)NCc1cccs1)c1ccccn1)c1cccs1 (stereo not given) | 28* | 35* | 5 | 19 | 5 | 7
CN(C1CCCCC1)S(=O)(=O)c1ccc(Cl)c(C(=O)O)c1 | 1 | 7 | 8 | 48* | 17 | -33
Cc1cc(Nc2ccc(Br)cc2)n2nc(C)nc2n1 | 2 | -1 | 9 | . | 10 | 8
COc1ccc(S(=O)(=O)Nc2ccc(O)c3ccccc23)cc1 | -3 | 3 | 24* | 15 | -1 | 7
CCCCc1c(C)nn(-c2nnc3c4ccccc4n(C)c3n2)c1C | . | 0 | . | 94* | . | .
Cn1c(C(=O)N2CCN(Cc3ccccc3)CC2)cc2c(=O)n(C)c3ccccc3c21 | 1 | -1 | 3 | 18 | 51* | 20
CCCCN1CC(C(=O)NC2CCCCC2)CC1=O (stereo not given) | -3 | -1 | 6 | 16 | -11 | 1
CC1(C(=O)NCc2cccnc2)CCC(=O)N1Cc1cccs1 (stereo not given) | 5 | 2 | 6 | . | 9 | 36*
CCN1C(=O)c2cccc3c(S(=O)(=O)Nc4c(C)n(C)n(-c5ccccc5)c4=O)ccc1c23 | 6 | 3 | -2 | -1 | -6 | 11
Cc1ccc(NC(=O)c2c(-c3c(F)cccc3Cl)noc2C)cc1F | 2 | 1 | 5 | 4 | -1 | 6
CCOC(=O)c1[nH]c(C)c(C(=O)Nc2cc(Cl)ccc2C)c1C | 6 | 0 | 2 | 12 | 10 | 5
SMILES | CatB mixtures | CatB block | Ec RNAP inh | CatL inh | CatS inh | AP ELISA ortho
CCN1CCN(C(=O)c2cc3c(=O)n(C)c4ccccc4c3n2C)CC1 | -12 | 1 | 2 | -7 | 1 | 9
Cc1cc(N2CCN(C3CCCC3)CC2)n2nc(C)c(-c3ccccc3)c2n1 | 0 | 0 | 5 | 25 | 3 | 24
COc1ccc(C(=O)Nc2ccccc2C(=O)NCCCn2ccnc2)cc1 | 5 | -4 | 8 | 7 | 11 | 5
O=C(Nc1ccccc1C(=O)NCCCn1ccnc1)c1ccccc1 | 3 | 7 | 21* | 18 | 22 | -8
COc1ccc(OC)c(NS(=O)(=O)Cc2ccccc2)c1 | 2 | 12 | 15 | 73* | 7 | -5
CCCc1c(CC)c(=N)c2ccccc2n1C | -5 | -5 | -5 | -46 | -8 | 11
CCc1nn(-c2cc(Cl)ccc2OC)c2c1C(=O)CCC2 | 2 | 1 | 5 | 9 | 8 | 13
O=C(NCc1ccc(F)cc1)C1CCC(=O)N1CCc1ccccc1 (stereo not given) | -3 | 42* | 4 | 11 | -1 | -1
Cc1cc(C)n(CCc2nc3c4ccccc4nc(SCc4ccc(C#N)cc4)n3n2)n1 | 1 | 6 | 2 | . | 0 | 12
CC(C)(C)C(=O)Oc1cc(N)n(S(=O)(=O)c2ccccc2)n1 | 7 | 9 | 4 | 18 | 25 | -13
Clc1cccc(CSc2nnc(-c3cccnc3)n2Cc2ccco2)c1 | 1 | 3 | 9 | 4 | 3 | 37*
CCOC(=O)c1cnc(SCC(=O)Nc2ccc(NC(=O)CC)c(OC)c2)nc1N | 0 | 5 | 7 | . | 7 | 5
Cn1c(C(=O)NCCN2CCOCC2)cc2c(=O)n(C)c3ccccc3c21 | 2 | -3 | 0 | . | 81* | 4
Cc1ccc(S(=O)(=O)n2nc(OC(=O)c3c(-c4ccccc4Cl)noc3C)cc2N)cc1 | 3 | 0 | 3 | -5 | 1 | 11
CC(NC(=O)c1ccc(F)cc1)C(c1cccs1)N1CCN(C)CC1 (stereo not given) | 2 | 4 | 13 | 9 | -1 | -8
COc1ccc(S(=O)(=O)n2nc(OC(=O)c3ccco3)cc2N)cc1 | 67* | 78* | 5 | 14 | 16 | 22
COc1ccc(S(=O)(=O)n2nc(OC(=O)c3ccccc3Br)cc2N)cc1 | -2 | 3 | 3 | -8 | -22 | 16
COc1ccccc1-n1c(CNC(=O)c2ccco2)nnc1SCC(=O)Nc1ccc(F)cc1 | 4 | -4 | -1 | -10 | -5 | 20
Cc1ccc(C(=O)NCCn2cc(SCC(=O)Nc3cc(C)on3)c3ccccc32)cc1 | 3 | 2 | 3 | . | -4 | 32*
COc1ccc(S(=O)(=O)n2nc(OC(=O)c3ccccc3)cc2N)cc1 | 29* | 39* | 4 | -1 | 14 | 16
O=S(=O)(/N=S1/CC=CCN1S(=O)(=O)c1ccccc1)c1ccccc1 (stereo not given) | ? | 35* | 4 | . | -19 | 9
O=C(NCCCn1ccnc1)Nc1cccc(Cl)c1 | -4 | 1 | 0 | 3 | -5 | 13
CSC1=C(C#N)C(c2ccc(C(C)C)cc2)CC(=O)N1 (stereo not given) | 1 | 6 | 4 | 19 | 17 | -10
C/C(=N/n1cnnc1)c1cccnc1 | . | 5 | 27* | 27 | . | .
CC(c1nnc(SCC(=O)NC(=O)NCc2ccco2)n1-c1ccc(Cl)cc1)N(C)C (stereo not given) | -5 | 5 | 3 | 61* | 2 | 10
COc1ccc(NC(=O)CSc2nc(O)c(Cc3ccccc3)c(=O)[nH]2)cc1 | 0 | 0 | 6 | 5 | 4 | -10
O=S(=O)(Nc1ccc2c(c1)OCO2)c1ccc(Br)s1 | 5 | 4 | 5 | -4 | -4 | 9
